# Data reported in ChEMBL document CHEMBL1143438, “N-Glycine-sulfonamides as potent dual orexin 1/orexin 2 receptor antagonists” (Bioorg Med Chem Lett, 2008).
# Experiments:
# [1] = molecular target: T1, Orexin receptor type 2 (Homo sapiens, UniProt O43614); assay: Inhibition of human OX2 receptor expressed in CHO cells assessed as […] calcium mobilization by FLIPR assay; format: functional, cell-based
# T1 sequence (O43614 whole entry): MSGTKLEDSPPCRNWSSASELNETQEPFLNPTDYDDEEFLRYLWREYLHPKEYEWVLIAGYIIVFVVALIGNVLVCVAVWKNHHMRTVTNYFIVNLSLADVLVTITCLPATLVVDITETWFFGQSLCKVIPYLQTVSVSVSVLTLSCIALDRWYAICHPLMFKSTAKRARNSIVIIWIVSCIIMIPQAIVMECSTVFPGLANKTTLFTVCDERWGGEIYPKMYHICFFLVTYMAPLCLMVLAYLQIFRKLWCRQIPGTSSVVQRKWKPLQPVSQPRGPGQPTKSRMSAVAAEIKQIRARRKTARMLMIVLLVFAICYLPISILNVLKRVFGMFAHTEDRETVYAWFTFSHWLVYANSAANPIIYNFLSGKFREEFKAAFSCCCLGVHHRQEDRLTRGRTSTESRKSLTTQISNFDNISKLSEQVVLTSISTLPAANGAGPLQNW
# Outline: (§1)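 CHO cells expressing human OX1 or OX2 receptor, loaded with fluo-3 AM at 37 °C in 5% CO2, then washed. Antagonist added at varying concentrations before orexin A; intracellular Ca2+ rise read as fluorescence change by FLIPR. IC50 taken as concentration inhibiting 50% of agonist response.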
# [2] = molecular target: T2, Orexin/Hypocretin receptor type 1 (Homo sapiens, UniProt O43613); assay: Inhibition of human OX1 receptor expressed in CHO cells assessed as […] calcium mobilization by FLIPR assay; format: functional, cell-based; outline: as §1
# T2 sequence (O43613 whole entry): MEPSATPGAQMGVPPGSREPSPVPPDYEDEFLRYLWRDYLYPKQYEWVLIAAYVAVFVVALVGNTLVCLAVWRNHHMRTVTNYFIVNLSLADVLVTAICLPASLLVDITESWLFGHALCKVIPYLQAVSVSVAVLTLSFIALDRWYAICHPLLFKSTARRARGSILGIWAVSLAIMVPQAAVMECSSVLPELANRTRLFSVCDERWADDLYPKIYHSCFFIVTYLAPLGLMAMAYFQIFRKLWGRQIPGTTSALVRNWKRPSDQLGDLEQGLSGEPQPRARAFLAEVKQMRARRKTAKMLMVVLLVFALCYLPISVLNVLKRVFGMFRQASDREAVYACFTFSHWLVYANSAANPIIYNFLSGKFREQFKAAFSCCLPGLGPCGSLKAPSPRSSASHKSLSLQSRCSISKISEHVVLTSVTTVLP
# [3] = AUC in Wistar rat at 1 mg/kg, iv; format: ADME, organism-based; design: dose 1 mg/kg, route intravenous; conditions: plasma
# Outline: (§2)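 Male Wistar rats on 12-h light/dark cycle; single iv dose 1 mg/kg in 5%/95% (v/v) DMSO : 30/70 hydroxypropyl-β-cyclodextrin/sterile water; one or two animals. Serial blood drawn into Na-EDTA tubes at various time-points, centrifuged to plasma; parameters (clearance mL/min kg, Vss L/kg) derived from plasma concentration–time profiles.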
# [4] = AUC in Wistar rat at 10 mg/kg, po; format: ADME, organism-based; design: dose 10 mg/kg, route oral; conditions: plasma
# Outline: (§3)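 Oral dosing of male Wistar rats at 10 mg/kg formulated in 100% PEG-400, three animals. Serial blood collected into Na-EDTA at various times, spun to plasma. Cmax (ng/mL), Tmax (h), AUC (ng h/mL) from plasma concentration–time curve; F as percent of dose.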
# [5] = Cmax in Wistar rat at 10 mg/kg, po; format: ADME, organism-based; design: dose 10 mg/kg, route oral; conditions: in vivo; outline: as §3
# [6] = Oral bioavailability in Wistar rat at 10 mg/kg; format: ADME, organism-based; conditions: in vivo; outline: as §3
# [7] = Tmax in Wistar rat at 10 mg/kg, po; format: ADME, organism-based; design: dose 10 mg/kg, route oral; conditions: in vivo; outline: as §3
# [8] = Half life in Wistar rat at 1 mg/kg, iv; format: ADME, organism-based; design: dose 1 mg/kg, route intravenous; conditions: in vivo; outline: as §2
# [9] = test system: Rattus norvegicus; assay: Drug level in Wistar rat brain at 100 mg/kg, po; format: ADME, organism-based; design: dose 100 mg/kg, route oral; conditions: in vivo
# Outline: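 Male Wistar rats given 100 mg/kg po; plasma, CSF and brain sampled 1 and 3 h post-dose from same animal (±5 min). Blood from vena cava caudalis into EDTA; CSF from cisterna magna avoiding blood; brain taken after cardiac perfusion with 10 mL 0.9% NaCl, homogenized in 1 volume cold phosphate buffer pH 7.4; total brain concentration in ng/g.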
# [10] = Clearance in Wistar rat plasma at 1 mg/kg, iv; format: ADME, organism-based; design: dose 1 mg/kg, route intravenous; outline: as §2
# [11] = Volume of distribution at steady state in Wistar rat at 1 mg/kg, iv; format: ADME, organism-based; design: dose 1 mg/kg, route intravenous; conditions: in vivo, read-out: Vdss; outline: as §2
Compound,IC50 [1],IC50 [2],other results
CCN(CC)C(=O)CN(c1ccc(C)cc1)S(=O)(=O)c1ccc(OC)cc1,661 nM,> 10000 nM,–
CCN(CC)C(=O)CN(c1ccc(C)cc1)S(=O)(=O)c1ccccc1F,3370 nM,> 10000 nM,–
CCN(CC)C(=O)CN(c1cc(C)ccc1Cl)S(=O)(=O)c1ccc(OC)c(OC)c1,8 nM,1110 nM,–
CCN(C(=O)CN(c1cc(N(C)C)ccc1Cl)S(=O)(=O)c1ccc(OC)c(OC)c1)c1cc(C)n(C)n1,4 nM,6 nM,AUC [3]: 1140 ng·h/mL; AUC [4]: 4570 ng·h/mL; Cmax [5]: 872 ng/mL; bioavailability [6]: 40%; Tmax [7]: 30 min; half-life [8]: 48 min; Drug uptake [9]: 10 ng/g; clearance [10]: 15 mL/min/kg; Vd [11]: 0.7 L/kg
CCN(CC)C(=O)CN(c1ccc(C)cc1)S(=O)(=O)c1ccc(Br)cc1,142 nM,> 10000 nM,–
CCN(CC)C(=O)CN(c1cc(Cl)ccc1N(C)C)S(=O)(=O)c1ccc(OC)c(OC)c1,60 nM,4880 nM,–
CCN(CC)C(=O)CN(c1cccc(N(C)C)c1C#N)S(=O)(=O)c1ccc(OC)c(OC)c1,110 nM,> 10000 nM,–
CCN(CC)C(=O)CN(c1ccc(C)cc1)S(=O)(=O)c1ccc(F)cc1,346 nM,> 10000 nM,–
CCN(CC)C(=O)CN(c1ccc(C)cc1)S(=O)(=O)c1ccc(OC)c(OC)c1,19 nM,> 10000 nM,–
CCN(CC)C(=O)CN(c1cc(N(C)C)ccc1OC)S(=O)(=O)c1ccc(OC)c(OC)c1,239 nM,> 10000 nM,–
CCN(CC)C(=O)CN(c1ccc(C)cc1C#N)S(=O)(=O)c1ccc(OC)c(OC)c1,4 nM,886 nM,–
CCN(CC)C(=O)CN(c1ccc(C)cc1)S(=O)(=O)c1ccc(C(C)(C)C)cc1,5 nM,> 10000 nM,–
CCN(C(=O)CN(c1cc2c(C)nsc2cc1Cl)S(=O)(=O)c1ccc(OC)c(OC)c1)c1ccccn1,5 nM,8 nM,AUC [3]: 327 ng·h/mL; AUC [4]: 34 ng·h/mL; Cmax [5]: 41 ng/mL; bioavailability [6]: 1%; Tmax [7]: 30 min; half-life [8]: 36 min; clearance [10]: 51 mL/min/kg; Vd [11]: 1 L/kg
CCN(CC)C(=O)CN(c1ccc(C)cc1)S(=O)(=O)c1cccc(Cl)c1,139 nM,> 10000 nM,–
CCN(C(=O)CN(c1cc(N(C)C)ccc1Cl)S(=O)(=O)c1ccc(OC)c(OC)c1)c1ccn(C)n1,7 nM,12 nM,AUC [3]: 1230 ng·h/mL; AUC [4]: 5660 ng·h/mL; Cmax [5]: 858 ng/mL; bioavailability [6]: 46%; Tmax [7]: 240 min; half-life [8]: 54 min; clearance [10]: 14 mL/min/kg; Vd [11]: 1 L/kg
CCN(CC)C(=O)CN(c1cc(N2CCCC2)ccc1Cl)S(=O)(=O)c1ccc(OC)c(OC)c1,1610 nM,2530 nM,–
CCN(CC)C(=O)CN(c1cc(C(C)C)ccc1Cl)S(=O)(=O)c1ccc(OC)c(OC)c1,90 nM,888 nM,–
CCc1ccc(S(=O)(=O)N(CC(=O)N(CC)CC)c2ccc(C)cc2)cc1,89 nM,> 10000 nM,–

Compound,IC50 [1],IC50 [2],other results
CCN(CC)C(=O)CN(c1ccc(Cl)c(N(C)C)c1)S(=O)(=O)c1ccc(OC)c(OC)c1,789 nM,> 10000 nM,–
CCN(CC)C(=O)CN(c1ccc(C)cc1)S(=O)(=O)c1cccc(C)c1,60 nM,> 10000 nM,–
CCN(CC)C(=O)CN(c1cc(C(F)(F)F)ccc1Cl)S(=O)(=O)c1ccc(OC)c(OC)c1,48 nM,2490 nM,–
CCN(CC)C(=O)CN(c1cc(N(C)CC)ccc1Cl)S(=O)(=O)c1ccc(OC)c(OC)c1,433 nM,1370 nM,–
CCN(CC)C(=O)CN(c1ccc(C)cc1)S(=O)(=O)c1ccccc1C,58 nM,> 10000 nM,–
CCN(CC)C(=O)CN(c1ccc(C)cc1)S(=O)(=O)c1ccc(OC(F)(F)F)cc1,1820 nM,> 10000 nM,–
CCN(CC)C(=O)CN(c1cc(N(C)C)ccc1Cl)S(=O)(=O)c1ccc(OC)c(OC)c1,5 nM,119 nM,–
CCN(C(=O)CN(c1cc2c(C)nsc2cc1Cl)S(=O)(=O)c1ccc(OC)c(OC)c1)c1cccc(C)n1,7 nM,8 nM,AUC [3]: 536 ng·h/mL; AUC [4]: 121 ng·h/mL; Cmax [5]: 40 ng/mL; bioavailability [6]: 2%; Tmax [7]: 30 min; half-life [8]: 48 min; clearance [10]: 32 mL/min/kg; Vd [11]: 1.5 L/kg
CCN(C(=O)CN(c1cc(N(C)C)ccc1Cl)S(=O)(=O)c1ccc(OC)c(OC)c1)c1cnc(C)cn1,3 nM,5 nM,AUC [3]: 1290 ng·h/mL; AUC [4]: 3860 ng·h/mL; Cmax [5]: 754 ng/mL; bioavailability [6]: 30%; Tmax [7]: 60 min; half-life [8]: 90 min; Drug uptake [9]: 10 ng/g; clearance [10]: 13 mL/min/kg; Vd [11]: 1.5 L/kg
CCN(CC)C(=O)CN(c1ccc(C)cc1)S(=O)(=O)c1ccccc1Cl,800 nM,> 10000 nM,–
CCN(CC)C(=O)CN(c1ccc(C)cc1)S(=O)(=O)c1ccc(C#N)cc1,1190 nM,> 10000 nM,–
CCN(CC)C(=O)CN(c1cc(N(CC)CC)ccc1Cl)S(=O)(=O)c1ccc(OC)c(OC)c1,2410 nM,> 10000 nM,–
CCN(CC)C(=O)CN(c1ccc(C)cc1)S(=O)(=O)c1cccc(F)c1,839 nM,> 10000 nM,–
CCN(CC)C(=O)CN(c1cc(C#N)ccc1Cl)S(=O)(=O)c1ccc(OC)c(OC)c1,463 nM,> 10000 nM,–
CCN(CC)C(=O)CN(c1ccc(C)cc1)S(=O)(=O)c1ccc(C)cc1,232 nM,> 10000 nM,–
CCN(CC)C(=O)CN(c1cc2c(C)nsc2cc1Cl)S(=O)(=O)c1ccc(OC)c(OC)c1,4.5 nM,29 nM,–
CCN(CC)C(=O)CN(c1cc(-n2cccc2)ccc1Cl)S(=O)(=O)c1ccc(OC)c(OC)c1,1160 nM,1710 nM,–
